Converted amounts (≈) assume the structure as drawn.
Legend:
[1] = Solubility of the compound in serum-free DMEM assessed as compound concentration required for crystal formation measured after 1 day by microscopic analysis; format: physicochemical; conditions: 24 h
How it was run: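 Compound at 0, 0.5, 1, 5, 10, 25 and 50 μM in serum-free DMEM incubated 1 day at 37 °C, 10% CO2, then examined for crystal formation.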

[2] = Antioxidant activity assessed as inhibition of DPPH radical activity at 1 uM measured after 30 mins under dark conditions by spectrophotometric analysis relative to control; format: functional
[3] = Growth inhibition of CHOK1 cells assessed as mitochondrial activity measured after 72 hrs by MTT assay; format: functional, cell-based; conditions: Cricetulus griseus, CHO-K1, 72 h
How it was run: (§1)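 Seeded 20000 cells/well in DMEM+glutamax, NEAA, P/S, FBS; after 1 day treated 1, 5, 10, 25 μM in serum-free medium (DMSO under 0.1%) for 3 days. MTT (5 mg/ml in PBS) 2 h at 37 °C, 10% CO2 in dark; formazan dissolved in DMSO, absorbance 570 nm; triplicate; IC50 derived.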

[4] = Antioxidant activity assessed as trolox equivalent of ferric ion reducing activity using Fe3+-TPTZ by measuring Fe2+-TPTZ formation after 4 mins by UV-vis spectrophotometry based FRAP assay; format: functional
How it was run: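 FRAP reagent: 300 mM acetate buffer, 10 mM TPTZ in ethanol and 20 mM FeCl3 (in dilute HCl) combined 10:1:1, TPTZ and iron freshly made. Sample mixed 1:9 with reagent; absorbance 593 nm after 4 min. Expressed as trolox equivalents per μM from slope of linear plot versus analog concentration.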

[5] = Growth inhibition of CHOK1 cells measured after 72 hrs by SRB assay; format: functional, cell-based; conditions: Cricetulus griseus, CHO-K1, 72 h
How it was run: (§2)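 20000 cells/well treated after 1 day at 1, 5, 10, 25 μM, serum-free, for 3 days. Fixed with 50% TCA 1 h at 4 °C, stained 30 min with 0.4% sulforhodamine B in 1% acetic acid, rinsed with 1% acetic acid, dye dissolved in 10 mM Tris, absorbance 490 nm; triplicate; IC50 derived.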

[6] = Growth inhibition of human HT-29 cells measured after 72 hrs by SRB assay; format: functional, cell-based; conditions: HT-29, 72 h; how it was run: as §2
[7] = Growth inhibition of undifferentiated human Caco2 cells assessed as mitochondrial activity measured after 72 hrs by MTT assay; format: functional, cell-based; conditions: Caco-2, 72 h; how it was run: as §1
[8] = Growth inhibition of undifferentiated human Caco2 cells measured after 72 hrs by SRB assay; format: functional, cell-based; conditions: Caco-2, 72 h; how it was run: as §2
[9] = Growth inhibition of differentiated human Caco2 cells assessed as mitochondrial activity measured after 72 hrs by MTT assay; format: cell-based; conditions: Caco-2, 72 h; how it was run: as §1
[10] = Growth inhibition of differentiated human Caco2 cells measured after 72 hrs by SRB assay; format: cell-based; conditions: Caco-2, 72 h; how it was run: as §2
[11] = Growth inhibition of human HT-29 cells assessed as mitochondrial activity measured after 72 hrs by MTT assay; format: functional, cell-based; conditions: HT-29, 72 h; how it was run: as §1
[12] = Growth inhibition of human EAhy926 cells assessed as mitochondrial activity measured after 72 hrs by MTT assay; format: cell-based; conditions: EA.hy 926, 72 h; how it was run: as §1
[13] = Growth inhibition of human EAhy926 cells measured after 72 hrs by SRB assay; format: cell-based; conditions: EA.hy 926, 72 h; how it was run: as §2
EA.hy 926 [14] = test: Effect on oxidative stress in human EAhy926 cells assessed as intracellular ROS level at 1 uM after overnight incubation by DCFH-DA staining based fluorescence assay relative to control; format: functional
How it was run: (§3)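 Cells grown in DMEM+glutamax, 1% NEAA, 1% P/S, 10% FBS; seeded 20000/well, treated at confluency overnight in serum-free medium, DMSO under 0.1% final. Loaded with 20 μM DCFH-DA 30 min at 37 °C, 10% CO2; washed, phenol red-free medium 1 h, then serum-free medium; fluorescence ex 485/em 535 nm. Percent of untreated; two-tailed unequal-variance t-test, n≥6.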

CHO [15] = test: Effect on oxidative stress in CHO cells assessed as intracellular ROS level at 1 uM after overnight incubation by DCFH-DA staining based fluorescence assay relative to control; format: functional, Cricetulus griseus; how it was run: as §3
CHO [16] = test: Effect on oxidative stress in CHO cells assessed as intracellular ROS level at 10 uM after overnight incubation by DCFH-DA staining based fluorescence assay relative to control; format: functional, Cricetulus griseus; how it was run: as §3
Caco-2 [17] = test: Effect on oxidative stress in undifferentiated human Caco2 cells assessed as intracellular ROS level at 1 uM after overnight incubation by DCFH-DA staining based fluorescence assay relative to control; format: functional; how it was run: as §3
Caco-2 [18] = test: Effect on oxidative stress in undifferentiated human Caco2 cells assessed as intracellular ROS level at 10 uM after overnight incubation by DCFH-DA staining based fluorescence assay relative to control; format: functional; how it was run: as §3
HT-29 [19] = test: Effect on oxidative stress in human HT-29 cells assessed as intracellular ROS level at 1 uM after overnight incubation by DCFH-DA staining based fluorescence assay relative to control; format: functional; how it was run: as §3
HT-29 [20] = test: Effect on oxidative stress in human HT-29 cells assessed as intracellular ROS level at 10 uM after overnight incubation by DCFH-DA staining based fluorescence assay relative to control; format: functional; how it was run: as §3
EA.hy 926 [21] = test: Effect on oxidative stress in human EAhy926 cells assessed as intracellular ROS level at 10 uM after overnight incubation by DCFH-DA staining based fluorescence assay relative to control; format: functional; how it was run: as §3
HT-29 [22] = test: Antioxidant activity in human HT-29 cells assessed as decrease in intracellular ROS level after overnight incubation by DCFH-DA staining based fluorescence assay; format: functional, cell-based; how it was run: as §3
HT-29 [23] = test: Antioxidant activity in human HT-29 cells assessed as decrease in intracellular ROS level after overnight incubation by DCFH-DA staining based fluorescence assay

Structure (SMILES) | solubility [1] [µM] | inhibition [2] [%] | IC50 [3] [µM] | Activity [4] [µMequiv/µM] | IC50 [5] [µM] | IC50 [6] [µM] | IC50 [7] [µM] | IC50 [8] [µM] | IC50 [9] [µM] | IC50 [10] [µM] | IC50 [11] [µM] | IC50 [12] [µM] | IC50 [13] [µM] | Activity (EA.hy 926 [14]) [%] | Activity (CHO [15]) [%] | Activity (CHO [16]) [%] | Activity (Caco-2 [17]) [%] | Activity (Caco-2 [18]) [%] | Activity (HT-29 [19]) [%] | Activity (HT-29 [20]) [%] | also measured
COc1cc(/C=C/C(=O)CC(=O)/C=C/c2ccc(O)c(OC)c2)ccc1O [CURCUMIN] | 0.5 (≈ 0.184 µg/mL) | 0.15 | 7.5 | 1 | > 25 | > 25 | > 25 | > 25 | > 25 | > 25 | > 25 | > 25 | > 25 | 91 | 112 | 97 | 84 | 77 | 67 | 65 | Activity (EA.hy 926 [21]): 88%; Activity (HT-29 [22]): Dose-dependent effect; Activity (HT-29 [23]): Dose-dependent effect
CCC(C)NC(=C\C(=O)/C=C/c1ccc(OC(C)=O)c(OC)c1)/C=C/c1ccc(OC(C)=O)c(OC)c1 (configuration not stated) | 5 (≈ 2.54 µg/mL) | 0 | > 25 | 0 | > 25 | > 25 | > 25 | 24 | > 25 | > 25 | > 25 | > 25 | > 25 | 68 | 88 | 92 | 95 | 86 | 92 | 89 | Activity (EA.hy 926 [21]): 105%
CCC(C)NC(=C\C(=O)/C=C/c1ccc(O)cc1)/C=C/c1ccc(O)cc1 (configuration not stated) | 25 (≈ 9.09 µg/mL) | 0.03 | 13.1 | 0.18 | 15.1 | 15.6 | 9.4 | 5.8 | > 25 | > 25 | 13 | 22 | > 25 | 99 | 104 | 111 | 102 | 102 | 76 | 76 | Activity (EA.hy 926 [21]): 414%
CCC(C)NC(=C\C(=O)/C=C/c1ccc(O)c(OC)c1)/C=C/c1ccc(O)c(OC)c1 (configuration not stated) | 50 (≈ 21.2 µg/mL) | 0.13 | > 25 | 1.08 | > 25 | 22.3 | > 25 | > 25 | > 25 | > 25 | > 25 | > 25 | > 25 | 85 | 107 | 112 | 91 | 66 | 99 | 90 | Activity (EA.hy 926 [21]): 184%
CC(=O)Oc1ccc(/C=C/C(=O)/C=C(/C=C/c2ccc(OC(C)=O)cc2)NCC(C)C)cc1 | 25 (≈ 11.2 µg/mL) | 0 | > 25 | 0.01 | > 25 | 22.6 | > 25 | > 25 | > 25 | > 25 | 13.7 | > 25 | > 25 | 60 | 152 | 142 | 102 | 85 | 92 | 99 | Activity (EA.hy 926 [21]): 53%
